The source of these data is paper PMC11696124 (Nature Communications, 2025).

The IC50 is the concentration at which inhibition is half-maximal. Higher therefore signals a need for much substance. A word on the EC50: it is the concentration at which the effect is half-maximal. By logD is commonly meant lipophilicity at a set pH, counting ionised and neutral species. Higher therefore signals a more lipophilic compound. The term hepatocyte CLint denotes a measure of how fast metabolising enzymes remove a compound, apart from limits set by blood flow. High values mean faster metabolism, low ones greater metabolic stability. A word on the Vd: it is a proportionality between amount in the body and measured concentration, not a real space. The term clearance denotes a measure of how efficiently the substance is removed, as volume per time. As a reminder, the half-life is how long it takes for the measured level to halve. Higher therefore signals slow loss. One may read the bioavailability as dose-corrected exposure relative to a reference, in per cent. High values mean much systemic uptake, low ones little systemic uptake.

Residue numbers refer to the chain shown, from its start.

The target in series [1] is T1, APOL1 G1 (Homo sapiens, UniProt O14791, I384M/M228I/R255K/S342G).
T1 sequence (O14791 28-398 M228I/R255K/S342G/I384M): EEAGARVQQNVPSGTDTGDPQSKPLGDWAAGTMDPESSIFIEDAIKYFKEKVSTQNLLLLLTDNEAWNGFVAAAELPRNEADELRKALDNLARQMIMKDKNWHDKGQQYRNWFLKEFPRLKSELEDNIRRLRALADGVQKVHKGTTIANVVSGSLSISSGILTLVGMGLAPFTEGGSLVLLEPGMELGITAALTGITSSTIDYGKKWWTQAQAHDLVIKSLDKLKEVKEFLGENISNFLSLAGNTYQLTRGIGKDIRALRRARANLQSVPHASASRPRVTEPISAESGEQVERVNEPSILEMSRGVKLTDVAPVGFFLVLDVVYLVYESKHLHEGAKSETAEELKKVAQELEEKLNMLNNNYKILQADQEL
The series is described as follows: Thallium flux assay, tet-inducible HEK293 APOL1 G1. The series is classed as cell-based.

For series [2], the target named is T1, APOL1 G1. Put plainly: HEK cell rescue. Format: cell-based.
Another series is described as follows: LogD7.4. The series is classed as physicochemical. Conditions: pH 7.4.
Another series is described as follows: Rat Clint. Format: in vitro ADME. The note with it: hepatocytes.
The next series can be described thus: Human Clint. The series is classed as in vitro ADME. Conditions: hepatocytes.
The nature of the next series: Rat pharmacokinetics. Conditions: in vivo; for bioavailability: po.
Series [3] addresses T2, APOL1 G2 (Homo sapiens, UniProt O14791, DEL388-389/M228I/R255K).
T2 sequence (O14791 with tags, fused parts or gaps M228I/R255K/DEL388-389): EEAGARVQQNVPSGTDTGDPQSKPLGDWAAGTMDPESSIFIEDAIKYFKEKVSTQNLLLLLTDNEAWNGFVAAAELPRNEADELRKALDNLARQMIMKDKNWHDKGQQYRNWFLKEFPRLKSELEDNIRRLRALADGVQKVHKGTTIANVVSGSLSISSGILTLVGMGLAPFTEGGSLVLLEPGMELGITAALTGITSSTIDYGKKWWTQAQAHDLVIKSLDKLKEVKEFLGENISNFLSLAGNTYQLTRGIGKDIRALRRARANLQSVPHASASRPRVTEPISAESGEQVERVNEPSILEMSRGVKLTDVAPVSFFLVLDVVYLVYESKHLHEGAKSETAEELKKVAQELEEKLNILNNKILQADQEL
Put plainly: Thallium flux assay, tet-inducible HEK293 APOL1 G2. The series is classed as cell-based.

The target of series [4] is T3, APOL1 G2 (Homo sapiens, UniProt O14791, DEL388-389/M228I/R255K, cells depend on it).
T3 sequence (O14791 with tags, fused parts or gaps M228I/R255K/DEL388-389): T2 sequence (O14791 with tags, fused parts or gaps M228I/R255K/DEL388-389)
The series is described as follows: HEK cell rescue. The series is classed as cell-based. Conditions: read-out: APOL1 G2 HEK Cell Rescue EC50; HEK293 APOL1 G2; replicates in brackets.

Series [5] concerns APOL1 G2mc mice. The series is described as follows: Prophylactic IFNγ-induced proteinuria model in APOL1 G2 multicopy mice. Conditions: 30 mg/kg bid. Format: in vivo, mouse.
Series [6] relates to APOL1 G2sc mice. The series is described as follows: Therapeutic IFNγ plasmid model in APOL1 G2 single copy mice, UACR. Format: in vivo, mouse. Conditions: 30 mg/kg bid from day 6, vs vehicle. The essentials: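 Homozygous APOL1 G2 single-copy transgenic mice of both sexes. Proteinuria was induced by a single hydrodynamic tail-vein injection of a CpG-free plasmid encoding murine IFNγ, 0.3 μg total in saline at 10% body weight, given over about 5–10 s. Mice were allocated by day-5 UACR to give matched group means (n = 12 vehicle, 11 treated). Serum IFNγ was measured by immunoassay on days 1, 5, 9 and 14.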

The subject of series [7] is APOL1 G2sc mice. The series is described as follows: Kidney histopathology and nephrin immunohistochemistry. Format: in vivo, mouse. The note with it: IFNγ plasmid, 30 mg/kg bid. The essentials: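 FVB homozygous APOL1 G2 single-copy mice received a hydrodynamic tail-vein injection of 0.3 μg CpG-free murine IFNγ plasmid in saline (volume 10% of body weight). Groups were balanced by day-5 UACR; vehicle or test compound bid started on day 6. The left kidney was formalin-fixed and cut into 3 µm FFPE sections. Nephrin IHC used CC1 retrieval (95 °C, 64 min), antibody 1:1000 for 1 h, and DAB. AI scoring of all glomeruli in one section gave the H-score.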

Series [8] addresses T4, APOL1 G0 (Homo sapiens, UniProt O14791, M228I/R255K).
T4 sequence (O14791 28-398 M228I/R255K): T1 sequence (O14791 28-398 M228I/R255K/S342G/I384M) with G315S, M357I
The series is described as follows: HEK cell rescue. The series is classed as cell-based. The gist of the method:
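HEK293 tet-inducible APOL1 cells in DMEM with 2% tet-free FBS, seeded at 23,400 cells/well and induced with 50 ng/mL tet for 24 h alongside test compound. Dosing was a 10-point 3-fold series from 10 μM, in duplicate. MultiTox reagent was added for 30 min at 37 °C, reading viability (ex 400/em 486) and cytotoxicity (ex 485/em 535). The dead:live ratio was normalized to no-tet (100%) and tet-only (0%) controls before curve fitting.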

Series [9] has as its target T4, APOL1 G0. The series is described as follows: Automated whole-cell patch clamp. The series is classed as cell-based. The gist of the method:
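Tet-inducible HEK293 APOL1 G0 cells, induced with 15 ng/mL tet for 16–20 h. Automated whole-cell recording used extracellular NaCl and intracellular CsF, with hole resistance 1.5–2.5 MΩ and a ramp protocol. After 5 min control recording, six test compound concentrations (100 pM–1 μM) were applied for 5 min each. Peak outward current was normalized to control and fitted to a four-parameter variable-slope curve; 8 cells.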
For orientation: In patch-clamp work, channel activity is measured electrically.

The target of series [10] is T1, APOL1 G1. The series is described as follows: Automated whole-cell patch clamp. The series is classed as cell-based.
The target in series [11] is T2, APOL1 G2. The series is described as follows: Automated whole-cell patch clamp. The series is classed as cell-based.
The next series deals with T5, recombinant APOL1 G0 (Homo sapiens, UniProt O14791).
T5 sequence (O14791 28-398): T1 sequence (O14791 28-398 M228I/R255K/S342G/I384M) with I201M, K228R, G315S, M357I
The series is described as follows: Trypanosome. The series is classed as cell-based. The essentials:
(§1)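 T. b. brucei were grown in modified HMI-9, then plated at 120,000 parasites/well in phenol red/FBS-free medium with Serum Plus, test compound and recombinant APOL1. APOL1 was at a final level killing about 90% of parasites. After 16 h at 37 °C, alamarBlue was added for 2.5 h, read at ex/em 555/585, in duplicate, and fitted to dose–response curves. Experimental replicates: G0 n=1, G1 n=4, G2 n=1.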

In a further series the target is T6, recombinant APOL1 G1 (Homo sapiens, UniProt O14791, I384M/S342G).
T6 sequence (O14791 28-398 S342G/I384M): T1 sequence (O14791 28-398 M228I/R255K/S342G/I384M) with I201M, K228R
The series is described as follows: Trypanosome. Format: cell-based. The essentials: as §1

Another series deals with T7, recombinant APOL1 G2 (Homo sapiens, UniProt O14791, DEL388-389).
T7 sequence (O14791 with tags, fused parts or gaps DEL388-389): T2 sequence (O14791 with tags, fused parts or gaps M228I/R255K/DEL388-389) with I201M, K228R
Put plainly: Trypanosome. The series is classed as cell-based. The gist of the method: as §1

Series [12] concerns APOL1 G2mc mice. Conditions: 3 mg/kg tid; cited from earlier work.
The conditions of series [13]: cited from earlier work.
The subject of series [14] is purified, recombinant APOL1. Conditions: cited from earlier work.

Regarding `Cc1cc(F)cc2c(CCC(=O)N[C@H]3CCNC3=O)c(-c3ccc(F)cc3)[nH]c12` [Compound 2, 3-[5-fluoro-2-(4-fluorophenyl)-7-methyl-1H-indol-3-yl]-N-[(3S)-2-oxopyrrolidin-3-yl]propanamide], 40 nM corresponded to half-maximal inhibition on APOL1 G1 [1] (IC50). This compound also returned an EC50 at APOL1 G1 [2] of 37 nM. Also, the logD in “LogD7.4” was 2.8. In the series “Rat Clint”, this compound came in with a hepatocyte CLint of 8.2 µL/min/1e6 cells. This compound came in with a hepatocyte CLint in “Human Clint” of 15.4 µL/min/1e6 cells. In the series “Rat pharmacokinetics”, this compound showed a Vd of 2.1 L/kg, a clearance of 15 mL/min/kg, a half-life of 246 min and a bioavailability of 34%.
`Cc1cc(F)cc2c(CCC(=O)N[C@@H]3C(=O)NC[C@H]3O)c(-c3ccc(F)cc3)[nH]c12` [Compound 3, 3-[5-fluoro-2-(4-fluorophenyl)-7-methyl-1H-indol-3-yl]-N-[(3S,4 R)-4-hydroxy-2-oxo-pyrrolidin-3-yl]propanamide] registered an IC50 against APOL1 G1 [1] of 4.2 nM. For the same compound, the IC50 on APOL1 G2 [3] was 5.4 nM. For the same compound, a half-maximal effect on APOL1 G1 [2] (EC50) was put at 3.6 nM. At APOL1 G2 [4], the EC50 worked out at 10 nM. This compound also had a logD in “LogD7.4” of 2.7. The compound further yielded a hepatocyte CLint in “Rat Clint” of 5.1 µL/min/1e6 cells. In addition, in “Human Clint”, the hepatocyte CLint turned out to be 6.3 µL/min/1e6 cells. For the same compound, in “Rat pharmacokinetics”, the Vd was 1.4 L/kg, the clearance was found to be 6 mL/min/kg, the half-life is 252 min and the bioavailability turned out to be 28%. The “APOL1-mediated proteinuria, prophylactic treatment” value in the series on APOL1 G2mc mice [5] is “able to prevent APOL1-mediated proteinuria”. Besides, in the series with APOL1 G2sc mice [6], the “Percent reduction in UACR AUC Day 6-14” value came out at 97%. For the same compound, in the series with APOL1 G2sc mice [7], the “microscopic evaluation of kidney tissues” value is on record as “no microscopic abnormalities or nephrin loss were noted” and the “nephrin H-scores versus no IFNγ control” value was “comparable”.
In the case of `O=C(CCc1c(-c2ccc(F)cc2)[nH]c2c(F)cc(F)cc12)N[C@@H]1C(=O)NC[C@H]1O` [VX-147, 3-[5,7-difluoro-2-(4-fluorophenyl)-1H-indol-3-yl]-N-[(3S,4 R)-4-hydroxy-2-oxo-pyrrolidin-3-yl] propanamide], the IC50 against APOL1 G1 [1] was 2 nM; at APOL1 G2 [3] it was 1.2 nM; on APOL1 G0 [9] it was 2.3 nM; against APOL1 G1 [10], 1.3 nM; against APOL1 G2 [11], 1.1 nM. Moreover, the EC50 at APOL1 G0 [8] was found to be 4.3 nM; at APOL1 G1 [2], 2 nM; on APOL1 G2 [4] it was 2.2 nM; at recombinant APOL1 G0, 2 nM; on recombinant APOL1 G1, 2.1 nM; at recombinant APOL1 G2, 1.2 nM. In the series “LogD7.4”, the logD amounted to 2.7. For the same compound, the hepatocyte CLint in the series “Rat Clint” is 4.7 µL/min/1e6 cells; in “Human Clint” it was < 2.5 µL/min/1e6 cells. For the same compound, the Vd in “Rat pharmacokinetics” turned out to be 0.9 L/kg. The compound also yielded a clearance in “Rat pharmacokinetics” of 4.8 mL/min/kg. Further, the half-life in “Rat pharmacokinetics” is 150 min. In the series “Rat pharmacokinetics”, this compound gave a bioavailability of 57%. Also, the “APOL1-dependent proteinuria, prophylactic treatment” value with APOL1 G2mc mice [12] is given as “reduced APOL1-dependent proteinuria”. The reduction in proteinuria in series [13] (13-week clinical trial, patients with two APOL1 risk alleles and proteinuric non-diabetic kidney disease) was 47.6%. In series [13] (13-week study in 16 individuals), the glomerular filtration rate result is “stable”. The “binding to purified, recombinant APOL1” value in series [14] is on record as “bind directly”.
